# Measurements published in the M2OR odorant receptor database.
# Target: T1, OR5M3 (Homo sapiens) (UniProt Q8NGP4)
# T1 sequence (whole entry): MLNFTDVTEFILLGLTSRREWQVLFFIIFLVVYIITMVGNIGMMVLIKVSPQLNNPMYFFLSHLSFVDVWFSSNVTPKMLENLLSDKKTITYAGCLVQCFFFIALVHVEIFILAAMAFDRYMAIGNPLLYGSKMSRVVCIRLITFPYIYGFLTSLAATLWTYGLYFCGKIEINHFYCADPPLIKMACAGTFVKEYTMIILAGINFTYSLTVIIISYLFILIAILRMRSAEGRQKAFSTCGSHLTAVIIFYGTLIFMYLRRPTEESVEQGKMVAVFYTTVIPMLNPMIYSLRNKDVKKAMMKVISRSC
# Details: stereoisomer not certain
# Method in brief: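 Transient luciferase assays in mammalian cell lines were common, though methods varied by source. The values come from published papers and their supplementary material, with extra details from the original authors when needed. Responsive refers to a measured signal the original authors judged statistically different from baseline, and non-responsive (inactive) to the remainder.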
# 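Further: active if original authors judged signal statistically different from baseline.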
row,Structure (SMILES),odorant receptor agonist call
1,CCCC1CCCC(=O)O1 (stereo not drawn),inactive
2,CCC=CCCC=CC=O,inactive
3,CCCCCC=CCCC=O,inactive
4,COc1cccc(OC)c1O,inactive
5,CC1=CCC2CC1C2(C)C (stereo not drawn),inactive
6,Cc1ccc(O)cc1,inactive
7,CCC=CCCOC(C)=O,inactive
8,CC1=CC(=O)C(C)O1 (stereo not drawn),inactive
9,OCCc1ccccc1,inactive
10,CCCCC(C)CCC(=O)O (stereo not drawn),inactive
11,CCCCC(CC)CCC(=O)O (stereo not drawn),inactive
12,CCOC(=O)C1CCCCC1,inactive
13,CCCC=CC=O,inactive
14,CCCCCC(C)O (stereo not drawn),inactive
15,CCCCCC=CC=O,inactive
16,CCC=O,inactive
17,CCCSSSC,inactive
18,O=C(O)CCc1ccccc1,inactive
19,CC(=O)C=CC1=C(C)CCCC1(C)C,inactive

row,Structure (SMILES),odorant receptor agonist call
1,CCC(=O)C(C)=O,inactive
2,COC(=O)C=Cc1ccccc1,inactive
3,CCCCCC(=O)OCC,inactive
4,CSSc1ccoc1C,inactive
5,CSCCCO,inactive
6,CC=CC(=O)C(C)CC (stereo not drawn),inactive
7,CCO,inactive
8,CC(=O)c1ccc(C)cc1,inactive
9,CC1=CCOC1=O,inactive
10,CCCCC1OC(=O)CC1C (stereo not drawn),inactive
11,CCCC(=O)C(C)CC (stereo not drawn),inactive
12,C=C(C)C1CC=C(C)CC1 (stereo not drawn),inactive
13,CC(=O)C(C)O (stereo not drawn),inactive
14,SCCc1ccccc1,inactive
15,CCCCC1CCC(=O)O1 (stereo not drawn),inactive
16,CCC=CCCC=CCO,inactive
17,CCCCCCCC(=O)OCC,inactive
18,CC(C)CCO,inactive
19,Cc1cccc(O)c1,inactive
